# Results from ChEMBL document CHEMBL4689842, “EUbOPEN Chemogenomics Library wave 1” (2021).
# Test system: Fibroblast
# Assay: Multiplex assay against human fibroblast
# Assay type: toxicity, cell-based
# Outline: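 Live cells were stained at seeding with Hoechst33342, BioTracker Green Microtubule Cytoskeleton Dye, MitoTracker Red and Annexin V Alexa Fluor 680. Following compound addition, they were imaged on a CQ1 microscope at 37°C and 5% CO2 and gated by CellPathfinder machine learning into Hoechst high-intensity objects or normal cells, with normal cells split into healthy, pyknosed or fragmented nuclei and pyknosed cells into mitotic or apoptotic. Tubulin, mitochondrial-mass and membrane-permeability phenotypes are per cents of healthy-nucleus cells.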
# [1] = 12 h, 1 µM, compound concentration 1 uM, replicate 1
# [2] = 12 h, 1 µM, compound concentration 1 uM, replicate 2
# [3] = 12 h, 10 µM, compound concentration 10 uM, replicate 1
# [4] = 12 h, 10 µM, compound concentration 10 uM, replicate 2
# [5] = 24 h, 1 µM, compound concentration 1 uM, replicate 1
# [6] = 24 h, 1 µM, compound concentration 1 uM, replicate 2
# [7] = 24 h, 10 µM, compound concentration 10 uM, replicate 1
# [8] = 24 h, 10 µM, compound concentration 10 uM, replicate 2
# [9] = 48 h, 1 µM, compound concentration 1 uM, replicate 1
# [10] = 48 h, 1 µM, compound concentration 1 uM, replicate 2
# [11] = 48 h, 10 µM, compound concentration 10 uM, replicate 1
# [12] = 48 h, 10 µM, compound concentration 10 uM, replicate 2
smiles,measurement,setting,value
Cc1ccc2c(c1)c1c(n2CCc2ccc(C)nc2)CCN(C)C1 [LATREPIRDINE],Population Apoptotic (%),[1],60%
same,Population Fragmented Nuclei (%),[1],26%
same,Population Healthy Nuclei (%),[1],55%
same,Population Hoechst High Intensity Objects (%),[1],15%
same,Population Membrane Permeable-Phenotype (%),[1],18%
same,Population Mitochondria Different-Phenotype (%),[1],18%
same,Population Mitotic Cells (%),[1],40%
same,Population Normal (%),[1],84%
same,Population Pyknosed Nuclei (%),[1],18%
same,Population Tubulin-Different-Phenotype (%),[1],59%
same,Total Cell Count,[1],127
same,Population Apoptotic (%),[2],100%
same,Population Fragmented Nuclei (%),[2],27%
same,Population Healthy Nuclei (%),[2],67%
same,Population Hoechst High Intensity Objects (%),[2],16%
same,Population Membrane Permeable-Phenotype (%),[2],5%
same,Population Mitochondria Different-Phenotype (%),[2],27%
same,Population Mitotic Cells (%),[2],0%
same,Population Normal (%),[2],83%
same,Population Pyknosed Nuclei (%),[2],4%
same,Population Tubulin-Different-Phenotype (%),[2],27%
same,Total Cell Count,[2],61
same,Population Apoptotic (%),[3],55%
same,Population Fragmented Nuclei (%),[3],29%
same,Population Healthy Nuclei (%),[3],47%
same,Population Hoechst High Intensity Objects (%),[3],15%
same,Population Membrane Permeable-Phenotype (%),[3],3%
same,Population Mitochondria Different-Phenotype (%),[3],30%
same,Population Mitotic Cells (%),[3],44%
same,Population Normal (%),[3],84%
same,Population Pyknosed Nuclei (%),[3],23%
same,Population Tubulin-Different-Phenotype (%),[3],88%
same,Total Cell Count,[3],148
same,Population Apoptotic (%),[4],88%
same,Population Fragmented Nuclei (%),[4],7%
same,Population Healthy Nuclei (%),[4],65%
same,Population Hoechst High Intensity Objects (%),[4],8%
same,Population Membrane Permeable-Phenotype (%),[4],42%
same,Population Mitochondria Different-Phenotype (%),[4],100%
same,Population Mitotic Cells (%),[4],11%
same,Population Normal (%),[4],91%
same,Population Pyknosed Nuclei (%),[4],26%
same,Population Tubulin-Different-Phenotype (%),[4],100%
same,Total Cell Count,[4],103
same,Population Apoptotic (%),[5],60%
same,Population Fragmented Nuclei (%),[5],27%
same,Population Healthy Nuclei (%),[5],59%
same,Population Hoechst High Intensity Objects (%),[5],16%
same,Population Membrane Permeable-Phenotype (%),[5],22%
same,Population Mitochondria Different-Phenotype (%),[5],14%
same,Population Mitotic Cells (%),[5],40%
same,Population Normal (%),[5],83%
same,Population Pyknosed Nuclei (%),[5],12%
same,Population Tubulin-Different-Phenotype (%),[5],61%
same,Total Cell Count,[5],140
same,Population Apoptotic (%),[6],55%
same,Population Fragmented Nuclei (%),[6],23%
same,Population Healthy Nuclei (%),[6],67%
same,Population Hoechst High Intensity Objects (%),[6],13%
same,Population Membrane Permeable-Phenotype (%),[6],10%
same,Population Mitochondria Different-Phenotype (%),[6],27%
same,Population Mitotic Cells (%),[6],44%
same,Population Normal (%),[6],86%
same,Population Pyknosed Nuclei (%),[6],8%
same,Population Tubulin-Different-Phenotype (%),[6],14%
same,Total Cell Count,[6],74
same,Population Apoptotic (%),[7],55%
same,Population Fragmented Nuclei (%),[7],33%
same,Population Healthy Nuclei (%),[7],51%
same,Population Hoechst High Intensity Objects (%),[7],28%
same,Population Membrane Permeable-Phenotype (%),[7],10%
same,Population Mitochondria Different-Phenotype (%),[7],37%
same,Population Mitotic Cells (%),[7],45%
same,Population Normal (%),[7],71%
same,Population Pyknosed Nuclei (%),[7],14%
same,Population Tubulin-Different-Phenotype (%),[7],82%
same,Total Cell Count,[7],189
same,Population Apoptotic (%),[8],76%
same,Population Fragmented Nuclei (%),[8],4%
same,Population Healthy Nuclei (%),[8],56%
same,Population Hoechst High Intensity Objects (%),[8],4%
same,Population Membrane Permeable-Phenotype (%),[8],56%
same,Population Mitochondria Different-Phenotype (%),[8],100%
same,Population Mitotic Cells (%),[8],24%
same,Population Normal (%),[8],95%
same,Population Pyknosed Nuclei (%),[8],38%
same,Population Tubulin-Different-Phenotype (%),[8],100%
same,Total Cell Count,[8],119
same,Population Apoptotic (%),[9],88%
same,Population Fragmented Nuclei (%),[9],36%
same,Population Healthy Nuclei (%),[9],55%
same,Population Hoechst High Intensity Objects (%),[9],23%
same,Population Membrane Permeable-Phenotype (%),[9],13%
same,Population Mitotic Cells (%),[9],11%
same,Population Normal (%),[9],76%
same,Population Pyknosed Nuclei (%),[9],8%
same,Population Tubulin-Different-Phenotype (%),[9],42%
same,Total Cell Count,[9],140
same,Population Apoptotic (%),[10],100%
same,Population Fragmented Nuclei (%),[10],53%
same,Population Healthy Nuclei (%),[10],43%
same,Population Hoechst High Intensity Objects (%),[10],44%
same,Population Membrane Permeable-Phenotype (%),[10],22%
same,Population Mitochondria Different-Phenotype (%),[10],6%
same,Population Mitotic Cells (%),[10],0%
same,Population Normal (%),[10],55%
same,Population Pyknosed Nuclei (%),[10],3%
same,Population Tubulin-Different-Phenotype (%),[10],56%
same,Total Cell Count,[10],206
same,Population Fragmented Nuclei (%),[11],40%
same,Population Healthy Nuclei (%),[11],56%
same,Population Hoechst High Intensity Objects (%),[11],31%
same,Population Membrane Permeable-Phenotype (%),[11],7%
same,Population Mitochondria Different-Phenotype (%),[11],21%
same,Population Normal (%),[11],68%
same,Population Pyknosed Nuclei (%),[11],3%
same,Population Tubulin-Different-Phenotype (%),[11],80%
same,Total Cell Count,[11],208
same,Population Apoptotic (%),[12],100%
same,Population Fragmented Nuclei (%),[12],34%
same,Population Healthy Nuclei (%),[12],64%
same,Population Hoechst High Intensity Objects (%),[12],25%
same,Population Membrane Permeable-Phenotype (%),[12],14%
same,Population Mitochondria Different-Phenotype (%),[12],9%
same,Population Mitotic Cells (%),[12],0%
same,Population Normal (%),[12],74%
same,Population Pyknosed Nuclei (%),[12],2%
same,Population Tubulin-Different-Phenotype (%),[12],79%
same,Total Cell Count,[12],134
Cc1ccc(C)c(Oc2ccncc2C(=O)N2CCN(C3CC3)c3ccccc32)c1,Population Apoptotic (%),[1],75%
same,Population Fragmented Nuclei (%),[1],20%
same,Population Healthy Nuclei (%),[1],58%
same,Population Hoechst High Intensity Objects (%),[1],13%
same,Population Normal (%),[1],86%
same,Total Cell Count,[1],90
same,Population Apoptotic (%),[2],66%
same,Population Healthy Nuclei (%),[2],75%
same,Population Hoechst High Intensity Objects (%),[2],10%
same,Population Normal (%),[2],89%
same,Total Cell Count,[2],73
same,Population Apoptotic (%),[3],59%
same,Population Fragmented Nuclei (%),[3],27%
same,Population Healthy Nuclei (%),[3],43%
same,Population Hoechst High Intensity Objects (%),[3],10%
same,Population Normal (%),[3],89%
same,Total Cell Count,[3],178
same,Population Apoptotic (%),[4],33%
same,Population Fragmented Nuclei (%),[4],6%
same,Population Healthy Nuclei (%),[4],72%
same,Population Hoechst High Intensity Objects (%),[4],3%
same,Population Normal (%),[4],96%
same,Total Cell Count,[4],59
same,Population Apoptotic (%),[5],52%
same,Population Fragmented Nuclei (%),[5],19%
same,Population Healthy Nuclei (%),[5],56%
same,Population Hoechst High Intensity Objects (%),[5],19%
same,Population Normal (%),[5],80%
same,Total Cell Count,[5],88
same,Population Apoptotic (%),[6],42%
same,Population Fragmented Nuclei (%),[6],27%
same,Population Healthy Nuclei (%),[6],60%
same,Population Hoechst High Intensity Objects (%),[6],6%
same,Population Normal (%),[6],93%
same,Total Cell Count,[6],71
same,Population Apoptotic (%),[7],55%
same,Population Fragmented Nuclei (%),[7],26%
same,Population Healthy Nuclei (%),[7],51%
same,Population Hoechst High Intensity Objects (%),[7],6%
same,Population Normal (%),[7],93%
same,Total Cell Count,[7],189
same,Population Apoptotic (%),[8],53%
same,Population Healthy Nuclei (%),[8],66%
same,Population Hoechst High Intensity Objects (%),[8],7%
same,Population Normal (%),[8],92%
same,Total Cell Count,[8],65
same,Population Apoptotic (%),[9],80%
same,Population Fragmented Nuclei (%),[9],23%
same,Population Healthy Nuclei (%),[9],57%
same,Population Hoechst High Intensity Objects (%),[9],11%
same,Population Normal (%),[9],88%
same,Total Cell Count,[9],87
same,Population Apoptotic (%),[10],50%
same,Population Fragmented Nuclei (%),[10],24%
same,Population Healthy Nuclei (%),[10],72%
same,Population Normal (%),[10],84%
same,Total Cell Count,[10],91
same,Population Apoptotic (%),[11],66%
same,Population Fragmented Nuclei (%),[11],40%
same,Population Healthy Nuclei (%),[11],52%
same,Population Hoechst High Intensity Objects (%),[11],9%
same,Population Normal (%),[11],91%
same,Total Cell Count,[11],211
same,Population Apoptotic (%),[12],25%
same,Population Fragmented Nuclei (%),[12],42%
same,Population Healthy Nuclei (%),[12],54%
same,Population Hoechst High Intensity Objects (%),[12],7%
same,Population Normal (%),[12],92%
same,Total Cell Count,[12],159
